Bioassay records (PubChem BioAssay)
Rows were chosen to be rich in hits. Some 3.5% of all compounds tested hit in one or more screens of this group.
MrgX1 antagonist – antagonists of human MrgX1 receptor, primary screen, HEK293 cells, Fluo-4 calcium flux. BAM8-22 antagonism; stronger effect = lower value. actives 1.3% (n = 310,000). Mas-related G-protein coupled receptor member X1 (Homo sapiens), Q96LB2. B-score at 10 µM. AID 588676, 2011;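 active = calcium-response B-score plate-corrected more than 3 library SD below zero, starting fluorescence within 5 deviations, no agonist response on first addition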;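 note: peak minus trough fluorescence over baseline after final BAM8-22 challenge near maximal dose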
MrgX1 ag – agonists of human MrgX1 receptor, primary screen, HEK293 cells, Fluo-4 calcium flux; Mas-related G-protein coupled receptor member X1 (Homo sapiens), Q96LB2; Fluo-4 calcium fluorescence, agonist mode; stronger effect = higher value; B-score at 10 µM; actives 0.44% (n = 310,000);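 active = calcium response B-score plate-corrected fluorescence ratio at least 3 library SD, with starting fluorescence B-score inside 5 SD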
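Test system: Stable human MrgX1 HEK293 cell line | Schedule: Overnight plating before 1 h dye loading | Read-out basis: Baseline-normalised fluorescence change ratio, B-scored | Detection: Kinetic calcium dye fluorescence, Fluo-4 NW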
RGS4 pot – RGS4 potentiators or activators, primary screen, cell-based, HEK293 M3R inducible RGS4, calcium flux | carbachol calcium flux Fluo4; stronger effect = lower value | B-score at 10 µM | actives 0.92% (n = 310,000) | AID 463111, 2010;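 active = B-score of the integrated calcium signal more than 4 SD below the library mean, with starting fluorescence not abnormally high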;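 note: negative B-score means reduced calcium response which marks RGS4 activation or potentiation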
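Material: M3R-expressing HEK293 line, RGS4 induced by doxycycline | Schedule: Overnight RGS4 induction, 30 min dye load 37 °C, 20 min compound RT | Measured by: Fluo4 fluorescence kinetic imaging of calcium | Read-out: Integrated calcium ratio converted to B score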
MrgX1 allo act – positive allosteric modulators of MrgX1, primary screen, HEK293 cells, Fluo-4 calcium flux | B-score at 10 µM | FDSS; stronger effect = higher value | actives 0.63% (n = 310,000);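 active = plate-corrected calcium response at least 3 library SD above typical, normal starting fluorescence, not activating the receptor alone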;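 note: compound read alongside a low EC10 to EC30 dose of BAM8-22 agonist; peak minus trough fluorescence over baseline measured at the second addition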
RGS4 block – RGS4 inhibitors, primary screen, cell-based, HEK293 M3R inducible RGS4, calcium flux. Fluo-4 calcium flux; stronger effect = higher value; triggered by carbachol at its EC20. B-score at 10 µM. actives 0.45% (n = 310,000). AID 463165, 2010;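 active = B-score, a plate-corrected calcium signal, over three deviations above library mean, with baseline fluorescence within five deviations of library mean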;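 note: RGS4 expression induced by doxycycline in cells with stable M3 receptor; B-score is computed from the integrated fluorescence ratio over baseline after carbachol; higher B-score means a larger calcium signal and so more RGS4 inhibition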
Target sequence (P49798 whole entry, looked up): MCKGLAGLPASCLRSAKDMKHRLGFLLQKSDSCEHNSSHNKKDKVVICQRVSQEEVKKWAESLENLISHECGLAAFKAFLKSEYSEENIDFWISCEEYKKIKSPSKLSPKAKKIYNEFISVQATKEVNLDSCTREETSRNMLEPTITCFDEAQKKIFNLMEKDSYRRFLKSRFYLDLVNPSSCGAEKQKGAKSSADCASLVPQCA
Starred values were filed as active, the others as inactive; i = inactive; nt = no result given.

SMILES	MrgX1 antagonist	MrgX1 ag	RGS4 pot	MrgX1 allo act	RGS4 block
CCN1CCN(C(=O)c2ccccc2N(Cc2ccccc2)S(=O)(=O)c2ccc(C)cc2)CC1	i	i	i	i	i
Cc1cc2c(cc1S(=O)(=O)CCC(=O)NC1CCC(C)CC1)OCC(=O)N2 (configuration not stated)	i	i	i	i	i
O=C1C(SCCO)=C(SCCO)C(=O)c2ccccc21	-13*	i	nt	i	nt
O=C1N[C@@H](Cc2cn(S(=O)(=O)c3ccccc3)c3ccccc23)C(=O)N[C@H]1Cc1ccccc1	i	i	i	i	i
Nc1c(-c2ccc(Cl)cc2)cnn1-c1cc(C(F)(F)F)cc(C(F)(F)F)c1	i	i	i	14*	i
Cc1ccc(C(=O)N/N=C/C=C/c2ccccc2)o1	-7*	i	i	i	i
Cc1ccc(/C=C/C2=NN(Cc3ccccc3)C(=O)CC2)cc1	i	i	i	i	i
Clc1ccccc1CN(Cc1ccccc1)C(c1cccs1)c1nnnn1C1CCCC1 (configuration not stated)	-5.7*	i	i	i	i
COc1cccc(C(=O)C[n+]2ccccc2/C=N/O)c1	i	i	-7.4*	i	i
O=C(Cc1cccs1)Nc1nnc(SCc2ccc(C(F)(F)F)cc2)s1	-9.1*	i	i	i	i
COc1ccc(CCn2c(=N)c(S(=O)(=O)c3ccc(Cl)cc3)cc3c(=O)n4ccccc4nc32)cc1	-5.5*	i	i	i	i
NS(=O)(=O)c1ccc(CCNCc2ccccc2OCc2ccc(F)cc2)cc1	-4.8*	i	i	i	i
COc1ccc(CCN2C(=O)CC(N3CCN(C/C=C/c4ccccc4)CC3)C2=O)cc1OC (configuration not stated)	i	i	i	i	i
CCOC(=O)C1(Cc2ccccc2C)CCCN(C(=O)c2ccc3nccnc3c2)C1 (configuration not stated)	i	i	-7.1*	i	i
O=C(COC(=O)c1ccc2[nH]c3c(c2c1)CCCC3)Nc1ccccc1Cl	i	i	i	i	i
O=C1C2CC=C(Cl)CC2C(=O)N1CCN1CCOCC1 (configuration not stated)	i	i	i	i	i
CCC(C)Sc1cccc(-c2nc3ccc(C)cn3c2NCc2ccccc2)c1 (configuration not stated)	i	i	-7.6*	i	i
Cc1ccc(NC(=O)c2cccc(NC(=O)/C=C/c3ccco3)c2)cc1C	i	i	-9.6*	i	i
Cc1ccc(S(=O)(=O)N2CCC(=O)N(C(COCc3ccc(C(F)(F)F)cc3)Cc3ccccc3)CC2)cc1 (configuration not stated)	i	i	-7.3*	i	i
CC(C)(C)C(=O)c1no[n+]([O-])c1/C(=N/O)C(C)(C)C	i	37*	i	i	i
CCOC(=O)c1ccc(/C=C2/C=C(c3ccccc3)N(c3ccc(Cl)c(C(=O)O)c3)C2=O)cc1	i	40*	i	i	i
COc1ccc(CCc2nnc(CCC(=O)N(C)Cc3ccnc4ccccc34)o2)cc1	i	i	i	i	i
O=C(COC(=O)c1ccc(O)cc1)Nc1cccc(S(=O)(=O)N2CCCCC2)c1	i	i	i	i	i
O=Cc1nc(-c2ccccc2Cl)n2ccccc12	-6.3*	i	i	i	i
O=C(CCC1CCCN(C(=O)c2ccsc2)C1)N1CCN(c2ccccn2)CC1 (configuration not stated)	i	i	i	i	i
CC(=O)c1cccc(Nc2nc(-c3sc(C)nc3C)cs2)c1	i	i	i	i	i
COc1ccc(-c2cc(C(=O)N(C)Cc3cccc(OC)c3OC)c3ccccc3n2)cc1OC	i	i	i	i	i
